The results in this text go back to ChEMBL document CHEMBL1130189, “Anionic- and lipophilic-mediated surface binding inhibitors of human leukocyte elastase” (J Med Chem, 1997).

Broadly, the Ki is the dissociation constant of the complex between target and ligand, obtained from inhibition or displacement. Read a low Ki as tighter binding. One may read the Km as the concentration of substrate that gives half-maximal velocity.

In one data set the target is Prothrombin (Homo sapiens, UniProt P00734). Kind of data set: Inhibition of thrombin at pH 7.5 in HEPES buffer containing 200 mM NaCl with substrate Bz-Phe-Val-Arg-pNA. In short, it runs like this:
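Reaction started with enzyme after >10 min equilibration. A405 rise recorded 15 min. Eight compound levels over a 200-fold range. Ki from competitive-model fit of vi/vc.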

Data set [1] deals with T1, Neutrophil elastase (Homo sapiens, UniProt P08246).
T1 sequence (P08246 whole entry): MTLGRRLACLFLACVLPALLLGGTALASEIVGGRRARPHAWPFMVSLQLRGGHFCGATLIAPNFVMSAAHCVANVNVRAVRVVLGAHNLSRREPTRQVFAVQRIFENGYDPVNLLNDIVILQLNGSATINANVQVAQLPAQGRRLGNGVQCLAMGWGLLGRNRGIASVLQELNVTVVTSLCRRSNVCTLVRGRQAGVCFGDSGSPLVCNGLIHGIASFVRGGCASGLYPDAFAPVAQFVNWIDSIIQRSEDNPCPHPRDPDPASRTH
Kind of data set: Inhibitory activity against human leukocyte elastase.

The target of a further data set is T2, Cathepsin G (Homo sapiens, UniProt P08311).
T2 sequence (P08311 whole entry): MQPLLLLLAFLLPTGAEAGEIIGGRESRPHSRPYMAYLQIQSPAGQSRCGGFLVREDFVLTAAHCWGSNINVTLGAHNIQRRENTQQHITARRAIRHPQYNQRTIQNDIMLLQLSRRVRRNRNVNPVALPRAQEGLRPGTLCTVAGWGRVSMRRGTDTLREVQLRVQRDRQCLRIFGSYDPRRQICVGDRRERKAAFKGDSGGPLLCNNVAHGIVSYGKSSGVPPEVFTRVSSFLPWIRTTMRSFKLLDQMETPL
The data set is described as follows: Inhibition of cathepsin G at pH 7.5 in HEPES buffer containing 200 mM NaCl with substrate Suc-Ala-Ala-Pro-Phe-pNA. In short, it runs like this:
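Wells pre-equilibrated at 37 °C >10 min before enzyme start. A405 followed 15 min. Eight concentrations over a 200-fold span. Ki from competitive fit of vi/vc versus [I].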

Data set [2] has as its target T3, Neutrophil elastase (Homo sapiens) (UniProt P08246).
T3 sequence (whole entry): T1 sequence (P08246 whole entry)
The conditions noted are these: 1 uM.

For data set [3], the target named is T1, Neutrophil elastase. The data set is described as follows: Binding Affinity to inhibit HLE. In outline:
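Purified human leukocyte elastase (3 nM final) with 10 µM […] (below Km 200 µM) in 50 mM HEPES, 200 mM NaCl, pH 7.5, 0.3% DMSO. Inhibitor and substrate pre-equilibrated at 37 °C for >10 min, then enzyme added. A405 read for 15 min. Eight inhibitor levels spanning a 200-fold range. Ki from fit of vi/vc to the competitive-inhibition equation.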

In data set [4] the target is T3, Neutrophil elastase (Homo sapiens). The settings on record: 0.5 uM.
Data set [5] shares this target. The settings on record: 0.2 uM.
Substrate in data set [6]: O=C(O)COc1cc(Cc2cc(OCc3ccccc3)c(Cc3cc(OCc4ccccc4)c(Cc4cc(OCc5ccccc5)c(Cc5cc(OCc6ccccc6)c(Cc6cc(O)ccc6OCC(=O)O)cc5OCC(=O)O)cc4OCC(=O)O)cc3OCC(=O)O)cc2OCC(=O)O)c(OCc2ccccc2)cc1CO
The conditions noted are these: 0.5 uM.

Substrate in data set [7]: O=C(O)COc1cc(Cc2cc(OCc3ccccc3)c(Cc3cc(OCc4ccccc4)c(Cc4cc(OCc5ccccc5)c(Cc5cc(OCc6ccccc6)c(Cc6cc(O)ccc6OCC(=O)O)cc5OCC(=O)O)cc4OCC(=O)O)cc3OCC(=O)O)cc2OCC(=O)O)c(OCc2ccccc2)cc1CO
The settings on record: 0.2 uM.

Substrate in data set [8]: O=C(O)COc1cc(Cc2cc(OCc3ccccc3)c(Cc3cc(OCc4ccccc4)c(Cc4cc(OCc5ccccc5)c(Cc5cc(OCc6ccccc6)c(Cc6cc(O)ccc6OCC(=O)O)cc5OCC(=O)O)cc4OCC(=O)O)cc3OCC(=O)O)cc2OCC(=O)O)c(OCc2ccccc2)cc1CO
The settings on record: 1 uM.

For `COc1ccc(OCC(=O)O)c(Cc2cc(OCC3CCCCC3)c(Cc3cc(OCC(=O)O)c(Cc4cc(OCC5CCCCC5)c(Cc5cc(OCC(=O)O)c(Cc6cc(OCC7CCCCC7)c(C)cc6OC)cc5OC)cc4OC)cc3OC)cc2OC)c1`, the results for the Ki on Prothrombin, at Neutrophil elastase [1] and on Cathepsin G were over 15000 nM, 20 nM and over 15000 nM, respectively.

Take `O=C(O)COc1cc(Cc2cc(OCc3ccccc3)c(Cc3cc(OCc4ccccc4)c(Cc4cc(OCc5ccccc5)c(Cc5cc(OCc6ccccc6)c(Cc6cc(O)ccc6OCC(=O)O)cc5OCC(=O)O)cc4OCC(=O)O)cc3OCC(=O)O)cc2OCC(=O)O)c(OCc2ccccc2)cc1CO`: the Ki on Prothrombin was over 15000 nM; at Neutrophil elastase [3] it was 190 nM; on Neutrophil elastase [1] it was 120 nM; at Cathepsin G, over 15000 nM. For the same molecule, the Vm in data set [2], in data set [4] and in data set [5] was 0.2 µM each time.

`O=C(O)COc1cc(Cc2cc(OCc3ccccc3)c(Cc3cc(OCc4ccccc4)c(Cc4cc(O)ccc4OCC(=O)O)cc3OCC(=O)O)cc2OCC(=O)O)c(OCc2ccccc2)cc1CO`: the inhibition constant (Ki) on Prothrombin is over 15000 nM; on Neutrophil elastase [1], 8300 nM; at Cathepsin G, over 15000 nM.

For the molecule `O=C(O)COc1cc(Cc2cc(OCc3ccccc3)c(Cc3cc(OCc4ccccc4)c(Cc4cc(OCc5ccccc5)c(Cc5cc(O)ccc5OCC(=O)O)cc4OCC(=O)O)cc3OCC(=O)O)cc2OCC(=O)O)c(OCc2ccccc2)cc1CO`, the Ki on Prothrombin is 750 nM; at Neutrophil elastase [1] it was 130 nM; at Cathepsin G, over 15000 nM.

`COc1ccc(OCC(=O)O)c(Cc2cc(OCCCCCc3ccccc3)c(Cc3cc(OCC(=O)O)c(Cc4cc(OCCCCCc5ccccc5)c(Cc5cc(OCC(=O)O)c(Cc6cc(OCCCCCc7ccccc7)c(C)cc6OC)cc5OC)cc4OC)cc3OC)cc2OC)c1`: the results for the inhibition constant Ki on Prothrombin, at Neutrophil elastase [1] and at Cathepsin G were 1400 nM, 17 nM and over 15000 nM, respectively.

Turning to `COc1ccc(OCC(=O)O)c(Cc2cc(O)c(Cc3cc(OCC(=O)O)c(Cc4cc(O)c(Cc5cc(OCC(=O)O)c(Cc6cc(O)c(C)cc6OC)cc5OC)cc4OC)cc3OC)cc2OC)c1`, the results for the Ki at Prothrombin, on Neutrophil elastase [1] and on Cathepsin G were over 15000 nM, 1300 nM and over 15000 nM, respectively.

With `COc1ccc(OCC(=O)O)c(Cc2cc(OCCCc3ccccc3)c(Cc3cc(OCC(=O)O)c(Cc4cc(OCCCc5ccccc5)c(Cc5cc(OCC(=O)O)c(Cc6cc(OCCCc7ccccc7)c(C)cc6OC)cc5OC)cc4OC)cc3OC)cc2OC)c1`, the results for the Ki on Prothrombin, at Neutrophil elastase [1] and on Cathepsin G were 1700 nM, 100 nM and over 15000 nM, respectively.

`CC(C)(C)c1cc2c(OCC(=O)O)c(c1)Cc1cc(C(C)(C)C)cc(c1OCC(=O)O)Cc1cc(C(C)(C)C)cc(c1OCC(=O)O)Cc1cc(C(C)(C)C)cc(c1OCC(=O)O)Cc1cc(C(C)(C)C)cc(c1OCC(=O)O)Cc1cc(C(C)(C)C)cc(c1OCC(=O)O)Cc1cc(C(C)(C)C)cc(c1OCC(=O)O)Cc1cc(C(C)(C)C)cc(c1OCC(=O)O)C2` gave a Ki at Neutrophil elastase [1] of 1300 nM.

With `COc1cc(CO)c(OCc2ccccc2)cc1Cc1cc(OC)c(Cc2cc(OC)c(Cc3cc(OC)c(Cc4cc(OC)c(Cc5cc(O)ccc5OCC(=O)O)cc4OCc4ccccc4)cc3OCC(=O)O)cc2OCc2ccccc2)cc1OCC(=O)O`, the results for the Ki on Prothrombin, on Neutrophil elastase [1] and at Cathepsin G were over 15000 nM, 200 nM and 1500 nM, respectively.

`COCCOCOc1cc(Cc2cc(OC)c(Cc3cc(OC)c(Cc4cc(OC)c(Cc5cc(OC)c(Cc6cc(OC)ccc6OCC(=O)O)cc5OCOCCOC)cc4OCC(=O)O)cc3OCOCCOC)cc2OCC(=O)O)c(OC)cc1C`: the Ki on Prothrombin is 240 nM; on Neutrophil elastase [1] it was 1000 nM; at Cathepsin G, over 15000 nM.

B1: Neutrophil elastase (Homo sapiens), P08246 (protein)
chain: T1 sequence (P08246 whole entry)
Turning to B1, the Km turned out to be 1.1 µM in data set [6], 0.77 µM in data set [7] and 2.3 µM in [8].
